SENP8 block-1 – SENP8 protease inhibition; Q96LD8; purified SENP8, Z-RLRGG-aminoluciferin cleavage, luminescence; inhibition, % at 10 µM; hit rate 1.2% among 330,000; AID 2540; in the data active = inhibition above about 50%
SENP7 inh – SENP7 protease inhibition | Q9BQF6 | recombinant SENP7, Z-RLRGG-aminoluciferin luminescence, 40 min | inhibition, % at 5 µM | hit rate 1.5% among 330,000 | AID 434973;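 active = inhibition above about 50% at the single test dose, limit read from the data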;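 also: plate controls were DMSO with enzyme for no effect and no enzyme buffer wells for full effect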
UBC13 polyUb – blocks human UBC13 polyubiquitin chain formation; AID 485273; TR-FRET; inhibition, % at 20 µM; P61088; hit rate 0.47% among 330,000; in the data active = inhibition above about 45%, passing the limit was not always enough
SENP6 block – blocks the human protease SENP6. inhibition, % at 10 µM. hit rate 1.8% among 330,000. Recombinant SENP6 catalytic domain, aminoluciferin luminescence;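 active = inhibition above about 50% at the single tested dose, limit read from the data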;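 also: plate controls were DMSO wells with enzyme for no effect and DMSO wells lacking enzyme for full effect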
SENP8 block-2 – inhibitors of human SENP8 protease; Q96LD8; recombinant SENP8, Nedd8 substrate fluorescence; inhibition, % at 20 µM; hit rate 0.64% among 360,000; AID 602440; in the data active = inhibition mostly above about 40%, no sharp cut-off; inactive = mostly below about 27%
Apaf1 inhib – inhibitors of human Apaf-1 apoptosome | reconstituted apoptosome caspase-3 activity, DEVD-Rh110 fluorescence | O14727 | inhibition, % at 20 µM | hit rate 0.71% among 330,000; active = inhibition of at least 40% at 20 µM;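 also: plate controls were DMSO wells for no effect and DEVD-CHO caspase inhibitor wells for full effect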
Target sequence (O14727 whole entry, looked up): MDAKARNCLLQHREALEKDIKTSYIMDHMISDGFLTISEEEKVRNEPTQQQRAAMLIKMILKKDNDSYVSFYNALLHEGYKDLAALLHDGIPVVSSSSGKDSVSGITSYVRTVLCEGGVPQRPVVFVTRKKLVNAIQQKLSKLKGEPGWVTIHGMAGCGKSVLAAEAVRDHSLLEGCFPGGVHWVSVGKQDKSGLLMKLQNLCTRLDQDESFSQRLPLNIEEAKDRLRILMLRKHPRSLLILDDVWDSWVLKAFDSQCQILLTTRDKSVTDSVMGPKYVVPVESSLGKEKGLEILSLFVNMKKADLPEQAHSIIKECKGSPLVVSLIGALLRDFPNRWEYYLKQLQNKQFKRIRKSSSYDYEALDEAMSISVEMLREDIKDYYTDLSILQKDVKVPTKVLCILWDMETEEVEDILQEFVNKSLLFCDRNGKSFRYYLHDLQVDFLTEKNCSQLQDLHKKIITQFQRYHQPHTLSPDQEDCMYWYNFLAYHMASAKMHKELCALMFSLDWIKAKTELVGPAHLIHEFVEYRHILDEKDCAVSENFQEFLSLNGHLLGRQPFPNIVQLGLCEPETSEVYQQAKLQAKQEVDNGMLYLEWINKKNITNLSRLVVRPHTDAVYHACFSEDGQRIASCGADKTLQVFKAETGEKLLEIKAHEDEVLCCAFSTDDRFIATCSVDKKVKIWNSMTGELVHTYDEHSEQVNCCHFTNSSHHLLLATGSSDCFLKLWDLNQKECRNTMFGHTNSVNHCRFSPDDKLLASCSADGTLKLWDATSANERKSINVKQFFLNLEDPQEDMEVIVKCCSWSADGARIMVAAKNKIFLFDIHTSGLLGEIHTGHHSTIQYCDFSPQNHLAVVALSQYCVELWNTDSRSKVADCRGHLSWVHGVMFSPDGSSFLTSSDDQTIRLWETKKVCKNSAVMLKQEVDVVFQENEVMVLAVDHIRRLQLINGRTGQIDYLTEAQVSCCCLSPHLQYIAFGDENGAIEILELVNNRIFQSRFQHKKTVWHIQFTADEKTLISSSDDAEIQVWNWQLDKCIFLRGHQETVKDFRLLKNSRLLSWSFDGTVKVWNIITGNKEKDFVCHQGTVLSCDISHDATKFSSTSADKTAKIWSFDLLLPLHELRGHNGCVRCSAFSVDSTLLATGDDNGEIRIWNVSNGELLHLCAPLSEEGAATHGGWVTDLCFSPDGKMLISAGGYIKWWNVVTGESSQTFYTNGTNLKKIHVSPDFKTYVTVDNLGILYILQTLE
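System – cell-free apoptosome with Apaf-1, procaspase-3 and caspase-9 · Buffer or medium – pH 7.5 Hepes buffer with CHAPS, BSA, DTT · Also added – cytochrome c with DEVD-Rh110 · Times – 30 min compound preincubation, 50 min activation, room temperature · Technique – Rh110 fluorescence intensity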
SENP8 conf-1 – confirmation of human SENP8 protease inhibitors | shares compounds with SENP7 inh | Recombinant SENP8, Z-RLRGG-aminoluciferin luminescence, 60 min | inhibition, % at 12.5 µM | hit rate 40% among 6,200;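 active = mean inhibition across replicates above about 50%, limit read from the data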
SENP6 confirm – human SENP6 inhibition, confirmed | recombinant SENP6, Z-RLRGG-aminoluciferin luminescence | inhibition, % at 12.5 µM | shares compounds with SENP7 inh | hit rate 58% among 6,200
SENP7 confirm – confirmation of human SENP7 protease inhibitors; shares compounds with SENP7 inh; recombinant SENP7, Z-RLRGG-aminoluciferin luminescence, 40 min; inhibition, % at 12.5 µM; hit rate 69% among 6,200; AID 488917
Casp3 SENP sel – selectivity test for SENP inhibitors: human caspase-3 inhibition; shares compounds with SENP7 inh; purified caspase-3, Z-DEVD-aminoluciferin luminescence, 60 min; inhibition, % at 12.5 µM; hit rate 60% among 6,200;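 active = mean inhibition above about 50%, limit read from the data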;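 also: plate controls were enzyme with DMSO for no effect and wells without caspase-3 for full effect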
SENP luc ctr – luminescence interference (SENP counter-screen); shares compounds with SENP7 inh; Pre-incubated SENP8/Z-RLRGG-aminoluciferin, luciferase luminescence interference; inhibition, % at 12.5 µM; hit rate 39% among 6,200; AID 488919;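 active = mean inhibition above about 50% when retested at one dose, limit read from the data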;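 also: plate controls were DMSO wells with completed reaction for no effect and substrate without enzyme for full effect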
Apaf-1 inh conf2 – Apaf-1 inhibition, single-dose confirmed. shares compounds with Apaf1 inhib. reconstituted apoptosome, caspase-3 DEVD-Rh110 fluorescence. inhibition, % at 20 µM. hit rate 25% among 1,800. AID 504614;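 active = mean inhibition of at least 40% at 20 µM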;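 also: plate controls were DMSO wells for no effect and DEVD-CHO caspase inhibitor control wells for full effect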
Rh110 interf inh – Rh110 signal interference in Apaf-1 inhibitor counter-screen; shares compounds with Apaf1 inhib; Rh110 fluorescence interference, quenched caspase reaction; activation (fluorescence interference), % at 20 µM; 1,800 tested, under 10 active; AID 504615;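 active = signal rise of 40% or more at 20 µM, treated as a fluorescence artifact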
Fluor interf inh – counter-screen for Apaf-1 inhibitors: fluorescence interference, dose response. 460 tested, under 10 active. shares compounds with Apaf1 inhib. IC50, µM. fluorescence interference counterscreen, Apaf-1 assay format; call rule not given here
SENP8 conf-2 – confirmation of human SENP8 protease inhibitors. purified SENP8, Nedd8-AMC/pro-Nedd8 cleavage fluorescence, 30 min. AID 624319. shares compounds with SENP8 block-2. hit rate 15% among 1,400. inhibition, % at 25 µM; in the data active = inhibition mostly above about 39%, no sharp cut-off; inactive = mostly below about 34%
* hit, by the source's call; i = inactive; . = no result shown. An excerpt weighted towards active compounds, which were near 3% of everything screened.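 The calls were made as follows, unless noted: active = mean inhibition above about 50% in the one-dose retest (limit read from the data); inactive = the rest.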

SMILES | SENP8 block-1 | SENP7 inh | UBC13 polyUb | SENP6 block | SENP8 block-2 | Apaf1 inhib | SENP8 conf-1 | SENP6 confirm | SENP7 confirm | Casp3 SENP sel | SENP luc ctr | Apaf-1 inh conf2 | Rh110 interf inh | others
O=[N+]([O-])c1ccc(N2CCCC2)c2ccncc12 | 18 | 47 | i | 60* | 53* | 34 | 7 | 10 | 14 | 9 | 6 | . | . | SENP8 conf-2=20
COc1ccc(C(=O)N2CCC3(CC2)OCCO3)cc1 | 6 | -6 | -6 | -8 | 13 | -20 | . | . | . | . | . | . | .
O=C(CN1CCN(C(=O)COc2cccc(F)c2)CC1)Nc1ccc(Cl)c(C(F)(F)F)c1 | -12 | -8 | 4 | -18 | -8 | 23 | . | . | . | . | . | . | .
S=C(NCCc1ccccc1)NCCc1cnc[nH]1 | -2 | 6 | -4 | 11 | -5 | 2 | . | . | . | . | . | . | .
CCCCCn1c(NC(=O)c2ccco2)c(C(=O)OCC)c2nc3ccccc3nc21 | 80* | 35 | -36 | 79* | -361 | 92* | 0 | 6 | 2 | -3 | -6 | 49* | 9 | Fluor interf inh=>100
O=S1(=O)NCC2(CC2)CN1Cc1ccccc1 | . | . | . | . | 14 | . | . | . | . | . | . | . | .
CCOC(=O)c1c(NS(=O)(=O)c2ccccc2)n(CCCOC)c2nc3ccccc3nc12 | 91* | 95* | -11 | 95* | -423 | 96* | 29 | 58* | 38 | 1 | 1 | 76* | 4 | Fluor interf inh=>100
COc1ccc(C(c2nnnn2-c2ccc3c(c2)OCCO3)N2CCC3(CC2)C(=O)NCN3c2ccccc2)cc1 (centres undefined) | . | . | . | . | 17 | . | . | . | . | . | . | . | .
Cc1ccccc1NC(=O)N1Cc2ccccc2-n2nncc2C1 | . | . | . | . | 23 | . | . | . | . | . | . | . | .
CCCCNC(=O)c1c(N)n(CCCOC)c2nc3ccccc3nc12 | 86* | 49 | 3 | 89* | -277 | 90* | 19 | 49 | 18 | 0 | -7 | 50* | 1 | Fluor interf inh=>100
CC(C)COC(=O)N1Cc2ccccc2-n2nncc2C1 | . | . | . | . | 16 | . | . | . | . | . | . | . | .
CC(C)OCCCNC(=O)c1c(N)n(CC2CCCO2)c2nc3ccccc3nc12 (centres undefined) | 92* | 66* | -4 | 94* | -266 | 94* | -20 | 12 | 4 | -8 | -15 | 30 | 17
COc1ccc(Cn2c(N)c(C(=O)NCc3ccco3)c3nc4ccccc4nc32)cc1 | 25 | 28 | -47 | 58* | -415 | 67* | -4 | -6 | -4 | -1 | -6 | 20 | 9
COC(=O)C12CCc3c(ccc4cc(OC)ccc34)C1=CC(=O)C2 (centres undefined) | . | . | . | . | -473 | . | . | . | . | . | . | . | .
O=S(=O)(c1cccc2ccccc12)N1Cc2ccccc2-n2nncc2C1 | . | . | . | . | 12 | . | . | . | . | . | . | . | .
O=c1[nH]c2ccccc2n1C1CCN(Cc2ccc(-c3nc4ccc(F)cc4nc3-c3ccccc3)cc2)CC1 | . | . | . | . | -110 | . | . | . | . | . | . | . | .
NC(Cc1ccc(F)cc1)c1csc(Nc2ncccn2)n1 (centres undefined) | . | . | . | . | 8 | . | . | . | . | . | . | . | .
Cc1cccc(N=Nc2ccc(N(C)C)cc2)c1 | 84* | 87* | -70 | 90* | 16 | 6 | -24 | 83* | 19 | 20 | 20 | . | .
CCCCCn1c(N)c(C(=O)NCc2cccs2)c2nc3ccccc3nc21 | 84* | 40 | 1 | 80* | . | 70* | 12 | 14 | 8 | -2 | -4 | 41* | 8 | Fluor interf inh=>100
CN1CCN(c2c(F)cc([N+](=O)[O-])c(N)c2Br)CC1 | -3 | -4 | -7 | -8 | 25 | -8 | . | . | . | . | . | . | .
CCOC(=O)c1cccc(C2=C(CNC(=O)c3nccs3)[C@H]3CC[C@@H](C2)N3Cc2ccccc2)c1 | . | . | . | . | 5 | . | . | . | . | . | . | . | .
COC(=O)c1nc(-c2ccc3c(n2)C(=O)C(N)=C(OC)C3=O)c(N)c(-c2ccc(OC)c(OC)c2O)c1C | 81* | 13 | -239 | 76* | 49* | 89* | -8 | -3 | 10 | -2 | -4 | 100* | 3 | Fluor interf inh=>100
Nc1c(C(=O)OC2CCCCC2)c2nc3ccccc3nc2n1CC1CCCO1 (centres undefined) | 5 | 7 | 10 | 17 | -281 | 32 | . | . | . | . | . | . | .
CCCCn1c(N)c(C(=O)NCc2cccs2)c2nc3ccccc3nc21 | 93* | 38 | 4 | 88* | -257 | 85* | 10 | 18 | 17 | 2 | 2 | 24 | 9
CCCNC(=O)c1c(N)n(CC2CCCO2)c2nc3ccccc3nc12 (centres undefined) | 94* | 79* | 0 | 94* | -297 | 93* | 9 | 56* | 34 | -2 | -2 | 44* | 8 | Fluor interf inh=>100
CC(C)OCCCNC(=O)c1c(N)n(Cc2cccs2)c2nc3ccccc3nc12 | 44 | 30 | 6 | 64* | -493 | 95* | 6 | 12 | 12 | 6 | 2 | 34 | 14
CCCCNC(=O)c1c(N)n(Cc2ccc3c(c2)OCO3)c2nc3ccccc3nc12 | 89* | 62* | -29 | 94* | -270 | 95* | -7 | 3 | -2 | 5 | 3 | 31 | 5
COc1cc2c(c(OC)c1OC)-c1ccc(SC)c(=O)cc1C(NC(C)=O)CC2 (centres undefined) | . | . | . | . | -4 | . | . | . | . | . | . | . | .
Nc1c(C(=O)NCc2ccco2)c2nc3ccccc3nc2n1Cc1ccc(F)cc1 | 75* | 54* | -10 | 89* | -484 | 89* | 1 | -4 | -5 | -3 | -13 | 25 | 12

Source: PubChem (Sanford-Burnham Center for Chemical Genomics)
